Screens from PubChem BioAssay.
An excerpt weighted towards active compounds, which were near 4.5% of everything screened.
GPR7 antagonist – antagonists of human GPR7 (neuropeptides B/W receptor 1); hit rate 1.1% among 290,000; AID 1861; inhibition, % at 4.4 µM; GPR7-expressing cells, fluorescence antagonist assay; in the data active means inhibition above about 16%, passing the limit was not always enough;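 further: cells stimulated with the agonist NPW; 0% = agonist with vehicle and 100% = vehicle without agonist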
Target sequence (P48145 whole entry, looked up): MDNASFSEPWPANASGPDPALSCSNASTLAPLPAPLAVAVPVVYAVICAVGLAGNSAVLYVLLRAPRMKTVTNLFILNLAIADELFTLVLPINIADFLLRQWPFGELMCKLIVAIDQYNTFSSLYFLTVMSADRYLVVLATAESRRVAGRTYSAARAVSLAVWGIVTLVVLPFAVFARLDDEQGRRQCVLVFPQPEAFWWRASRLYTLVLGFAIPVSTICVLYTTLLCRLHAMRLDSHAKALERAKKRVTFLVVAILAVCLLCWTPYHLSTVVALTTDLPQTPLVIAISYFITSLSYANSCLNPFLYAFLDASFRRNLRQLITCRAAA
CHO parental Ca – signal in parental CHO cells, OX1R antagonist counter-screen; parental CHO-K1, ATP-induced calcium, Fluo-8 fluorescence; inhibition, % at 5.6 µM; hit rate 0.63% among 330,000; AID 463079;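 active means inhibition above that plate's mean sample inhibition plus 3 SD, cut at about 26% in these data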;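 further: 0% = ATP-challenged DMSO wells and 100% = DMSO wells without ATP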
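test system = CHO parental line | reagent = ATP stimulus | measured by = intracellular calcium via Fluo-8 no-wash fluorescent dye | control set = ATP and no-ATP DMSO wells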
TAAR1 antagonist – antagonists of human TAAR1; CHO RD-HGA16 TAAR1, Fluo-8 calcium fluorescence, antagonist; hit rate 1.5% among 360,000; inhibition, % at 3 µM; Q96RJ0;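 active means inhibition above a per-plate cutoff, the mean inhibition of test compounds on that plate plus 3 SD, cut at about 49% in these data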;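 further: 0% = DMSO plus EC80 beta-PEA response and 100% = DMSO alone without agonist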
Target sequence (Q96RJ0 whole entry, looked up): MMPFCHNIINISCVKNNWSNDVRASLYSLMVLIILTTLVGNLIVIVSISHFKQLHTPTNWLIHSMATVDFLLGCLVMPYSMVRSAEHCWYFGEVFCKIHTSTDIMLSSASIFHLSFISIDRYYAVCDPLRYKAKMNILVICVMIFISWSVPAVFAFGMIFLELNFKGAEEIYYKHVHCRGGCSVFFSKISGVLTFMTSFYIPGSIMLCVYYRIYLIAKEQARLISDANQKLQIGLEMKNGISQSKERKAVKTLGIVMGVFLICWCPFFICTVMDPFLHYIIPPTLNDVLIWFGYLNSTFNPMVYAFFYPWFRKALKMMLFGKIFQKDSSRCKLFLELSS
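Test system – hTAAR1-expressing CHO RD-HGA16 cells, Gα16-coupled · Also added – β-PEA at EC80 concentration, post-compound challenge · Compound – 3 µM, single point · Incubation – dye loading 75 min at 37 °C, then 30 min room temperature · Measured by – Fluo-8 intracellular calcium dye fluorescence, real-time kinetic reads · Benchmarks – vehicle and agonist controls · Replicates – singlicate, one well per test compound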
OX1R antag-1 – OX1R (human) antagonism; O43613; OX1R-expressing cells, FRET antagonist read-out; inhibition, % at 6.6 µM; hit rate 1.8% among 330,000; in the data active means inhibition mostly above about 38%, no sharp cut-off; inactive means mostly below about 40%;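 further: 0% = agonist challenge alone and 100% = reference antagonist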
OX1R antag-2 – antagonists of human orexin 1 receptor | O43613 | CHO/OX1R cells, Fluo-8 calcium fluorescence, orexin A | inhibition, % at 5 µM | hit rate 0.43% among 330,000 | AID 434989;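 active means inhibition above its plate's threshold, mean inhibition of all tested compounds on the plate plus 3 SD, cut at about 37% in these data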;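 further: 0% = orexin A challenge wells and 100% = SB-334867-A antagonist wells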
TAAR1 ag – agonists of human TAAR1; hit rate 0.99% among 360,000; activation, % at 3 µM; CHO RD-HGA16 TAAR1, Fluo-8 calcium fluorescence; vehicle wells 0%, saturating PEA agonist 100%;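 active means activation above the mean activation of all test compounds in the run plus 3 SD, cut at about 38% in these data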
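Signal – calcium-sensitive Fluo-8 signal, excitation 470-495, emission 515-575 nm · System – RD-HGA16 (CHO) cells co-expressing Gα16 and hTAAR1 · Incubation – 17-24 h seeding, 75 min 37 °C dye, 30 min RT · Compound dosing – 3 µM single concentration · Repeats – no replicates (n 1)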
* hit, by the source's call; x = no result shown; + = active, no number.

SMILES	GPR7 antagonist	CHO parental Ca	TAAR1 antagonist	OX1R antag-1	OX1R antag-2	TAAR1 ag
CCN1C(=O)N[C@H]2C[C@@H](c3ccccc3)[C@@H](C)[C@@H](C(=O)N3CCCC3)C[C@H]21	x	x	-3.9	x	x	0.8
CC1=[N+](C)c2c(ccc3cccnc23)C1(C)C	28.1*	x	28.1	x	x	10.8
Cc1nn2c(-c3cccc(NC(=O)c4ccco4)c3)nnc2c2ccccc12	-17.4	-26.6	25.5	34.0	-24.2	13.4
CSc1nc2c(c(-c3ccc(O)cc3)c1C#N)CCC2	-25.2	48.0*	3.9	38.5	8.8	-1.7
COc1cccc(-c2nc(CS(=O)(=O)CC(=O)Nc3cccc(C(C)=O)c3)c(C)o2)c1	-7.4	-32.5	7.7	47.9*	-0.1	3.8
O=C1NC(c2ccc3c(c2)OCO3)c2c(-c3ccccc3)n[nH]c21 (stereo unspecified)	x	x	-5.9	x	x	3.7
COc1cccc(N2C(=O)CC(Nc3ccc(N4CCOCC4)cc3)C2=O)c1 (stereo unspecified)	2.1	4.7	x	39.2*	-6.1	x
CCC(=O)NC(Nc1sc2c(c1C(=O)OC)CCCC2)(C(F)(F)F)C(F)(F)F	-3.0	45.6*	63.6*	26.9	7.2	39.8*
O=C1c2ccccc2C(=O)N1c1ccc(Cl)cc1	-9.7	-11.7	x	14.2	-7.9	x
Cc1ccc2nc(-c3ccc(NC(=S)NC4CC(C)(C)NC(C)(C)C4)cc3)sc2c1	51.9*	9.2	32.4	8.8	11.2	9.9
Cn1c(SCC2CCCO2)nnc1-c1cccc([N+](=O)[O-])c1 (stereo unspecified)	-5.5	-0.6	20.6	49.8*	-16.2	11.5
COc1ccc(NC(=O)N(C)C[C@H]2OCc3cnnn3CCCC(=O)N([C@H](C)CO)C[C@@H]2C)c(OC)c1	x	x	7.0	x	x	-0.1
O=[N+]([O-])c1cccc(S(=O)(=O)Nc2ccccn2)c1	x	x	0.6	x	x	-0.2
Cc1ccc(-n2nc3c(=O)n(CC(=O)NC4CCCCCC4)nc(C)c3c2C)cc1	-17.1	-9.9	-5.7	8.2	-22.9	3.1
O=C(c1ccoc1)N1CCC2(CC1)Oc1ccc(Cl)cc1C(=O)C21CC(c2ccccc2)=NO1 (stereo unspecified)	x	-13.1	33.3	18.4	-7.9	13.4
COc1ccc(S(=O)(=O)NC2CC3CCC2C3)cc1 (stereo unspecified)	-6.1	-0.9	-0.2	7.5	-13.3	3.8
COC[C@@H](O)[C@H]1OCc2cc(OC)ccc2[C@@H]1/C=C/c1ccccc1	x	x	0.3	x	x	2.6
Cc1cccc(NS(=O)(=O)c2nnc(NC(=O)c3ccc(C)c(C)c3)s2)c1	-1.7	2.4	-0.7	51.5*	23.2	-2.4
COc1ccc(S(=O)(=O)N(C(=O)c2ccco2)c2cc3sc(=O)oc3c3ccccc23)cc1	-11.1	66.0*	17.0	2.4	59.5*	3.2
COC(=O)c1ccc(N2C(=O)CC(N3CCOCC3)C2=O)cc1 (stereo unspecified)	-3.3	5.5	7.7	14.3	-13.2	-1.9
CC(NC(=O)CCNS(=O)(=O)c1cccc2nsnc12)c1ccccc1 (stereo unspecified)	-6.3	-12.0	-32.2	68.6*	-9.3	1.3
COC(=O)c1cc2c(c3c4ccccc4n(S(C)(=O)=O)c13)C(=O)N(Cc1ccccc1)C2	x	x	4.0	x	x	-0.2
COc1cc(/C=C2/SC(=S)N(Cc3ccccc3)C2=O)ccc1O	-11.1	33.2*	12.4	7.6	33.1	44.4*
COCCNC(=O)C1CC(c2ccc([N+](=O)[O-])cc2)=NO1 (stereo unspecified)	-11.4	-4.2	6.6	68.5*	-0.8	11.5
CCCC(=O)Nc1cccc(S(=O)(=O)N(C)c2ccccc2)c1	-7.0	-10.2	-4.5	28.3	-10.2	0.8
SMILES	GPR7 antagonist	CHO parental Ca	TAAR1 antagonist	OX1R antag-1	OX1R antag-2	TAAR1 ag
O=C1NC[C@@H](CCCCN2C[C@H](Cc3ccc(O)cc3)N(CCc3ccc(O)cc3)C(=O)C2=O)N(CCc2ccccc2)C1=O	x	x	-4.9	x	x	1.5
CC(=O)N(c1ccc2oc(=O)sc2c1)S(=O)(=O)c1ccccc1	-8.5	3.3	6.6	16.5	-13.1	1.6
O=S(=O)(c1ccccc1Br)N(CC(O)COCc1ccccc1)C1CC1 (stereo unspecified)	x	-31.4	-17.5	20.0	1.4	-1.2
CCOc1ccc(-c2c[n+]3c(n2-c2ccccc2)CCCCC3)cc1	25.2*	3.3	1.6	11.9	-19.2	3.4
Cc1cc(/C=C2/SC(=S)N(c3cccc(Cl)c3)C2=O)c(C)n1-c1cccnc1	-2.8	45.6*	23.8	71.4*	53.0*	17.5
CC(=O)Oc1ccccc1Cn1c(C)c(C(=O)N(C)Cc2ccc(F)cc2)sc1=O	x	x	29.6	x	x	3.1
COc1ccc(CCN2C(=O)C(Oc3ccccc3C)C2c2ccc3c(c2)OCO3)cc1 (stereo unspecified)	1.3	-6.9	56.4*	34.7	-16.8	8.0
COc1ccc(Cn2c(=N)c(C(=O)NCC3CCCO3)cc3c(=O)n4ccccc4nc32)cc1 (stereo unspecified)	8.7	-19.6	-8.4	61.1*	-38.7	0.1
COc1cc(CN2CCC(C(=O)NC(c3ccccc3)c3ccsc3)CC2)cc(OC)c1 (stereo unspecified)	x	x	1.9	x	x	44.0*
O=C1N[C@@H](Cc2ccccc2)COC(=O)[C@@H](Cc2ccc(F)cc2)C/C=C\C[C@@H]1CC(=O)N(CCO)Cc1ccccc1	x	-3.9	54.4*	23.7	33.9	27.6
COC(=O)Cc1nnn2c1[C@H](C)[C@@H](OC)c1ccc(C(F)(F)F)cc1-2	x	x	0.3	x	x	1.0
CN(C)S(=O)(=O)c1cccc(CSCc2cccc(S(=O)(=O)N(C)C)c2)c1	25.4	45.6*	32.2	27.1	6.4	5.0
FC(F)(F)c1nc(-c2ccncc2)ncc1-c1nnnn1-c1ccccc1	-7.0	-23.2	5.0	14.9	-9.6	4.0
CCN=C1SC(C(=O)Nc2ccc(OCC)cc2)CC(=O)N1CC (stereo unspecified)	-19.2	-12.0	47.1	19.8	-15.7	23.6
CC(C)(C)c1ccc(NC(=O)COC(=O)c2ccc([N+](=O)[O-])s2)cc1	11.7	-3.5	5.8	34.4	3.6	2.1
O=C(O)c1cccc(Nc2nc(-c3ccc([N+](=O)[O-])cc3)nc3ccccc23)c1	-10.5	x	4.3	x	x	3.2
O=C(O)c1cccc(NS(=O)(=O)c2cccc3nsnc23)c1	2.5	7.0	1.6	33.1	-1.8	-0.6
O=C(N/C(=C\c1ccc([N+](=O)[O-])cc1)C(=O)N1CCCCC1)c1ccccc1Br	-3.7	-28.0	16.8	50.5*	-30.6	2.1
COCCN(C(=O)COC(=O)C1CC1C)c1c(N)n(Cc2ccccc2)c(=O)[nH]c1=O (stereo unspecified)	x	3.0	-21.4	9.0	-12.4	1.0
Nn1cnnc1N/N=C/c1ccc(Cl)c([N+](=O)[O-])c1	-14.7	-25.7	12.5	61.1*	-9.3	4.9
COc1cccc(CN2CC(C(=O)N(C)Cc3ccnc4ccccc34)CCC2=O)c1 (stereo unspecified)	-5.8	-13.0	-24.9	5.8	-15.2	0.5
CCN1/C(=C/c2sc(-c3ccccc3C)c[n+]2C)Sc2ccccc21	47.2*	x	18.9	x	x	8.0
COc1ccc(N2C[C@@]3(O)CC[C@@H](O)[C@@H](OC)[C@@H]3[C@@](C)(O)[C@@H]2CC=C(C)C)cc1	x	x	-10.2	x	x	0.9
CC(=O)c1sc(Nc2cccc3ccccc23)nc1C	x	-9.7	-24.5	13.6	-28.3	-3.3
